Activity calls are given as the source filed them. No cut-off for these calls is given here.
Key:
[1] = test system: U-87 MG; experiment: Inhibition of colony formation in human U87MG cells assessed as combination index at 1 to 30 uM measured after 24 hrs in presence of arsenic trioxide by crystal violet staining based assay; type: functional, U-87MG ATCC
[2] = test system: U-87 MG; experiment: Cytotoxicity against human U87MG cells assessed as inhibition of cell proliferation at <IC50 measured after 72 hrs by MTT assay relative to control; type: functional, U-87MG ATCC
[3] = test system: U-87 MG; experiment: Cytotoxicity against human U87MG cells assessed as inhibition of cell growth measured after 72 hrs by MTT assay; type: functional, cell-based, U-87MG ATCC; details: Homo sapiens, U-87 MG, 72 h; read-out: IC50
Method in brief: (§1)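 A172 and NU04 cells were seeded at 4000 cells/well and U87MG at 5000 cells/well, incubated overnight at 37 °C, 5% CO2, then exposed to compound or vehicle for 72 h. MTT (3 mg/mL) was added for 4 h, formazan was dissolved in DMSO, and absorbance was read at 570 nm. IC50 came from nonlinear regression; mean ± SD of at least three experiments.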

[4] = Cytotoxicity against human NU04 cells assessed as inhibition of cell growth measured after 72 hrs by MTT assay; type: functional, cell-based; details: Homo sapiens, 72 h; read-out: IC50; method in brief: as §1
[5] = test system: A 172; experiment: Cytotoxicity against human A172 cells assessed as inhibition of cell growth measured after 72 hrs by MTT assay; type: functional, cell-based; details: Homo sapiens, A 172, 72 h; read-out: IC50; method in brief: as §1
[6] = target: T1, Protein disulfide-isomerase (Homo sapiens, UniProt P07237); experiment: Inhibition of recombinant human N-terminal His-tagged PDI expressed in Escherichia coli BL21 (DE3) pLysS assessed as reduction in enzyme-mediated bovine insulin aggregation
Target sequence in this assay (P07237 whole entry): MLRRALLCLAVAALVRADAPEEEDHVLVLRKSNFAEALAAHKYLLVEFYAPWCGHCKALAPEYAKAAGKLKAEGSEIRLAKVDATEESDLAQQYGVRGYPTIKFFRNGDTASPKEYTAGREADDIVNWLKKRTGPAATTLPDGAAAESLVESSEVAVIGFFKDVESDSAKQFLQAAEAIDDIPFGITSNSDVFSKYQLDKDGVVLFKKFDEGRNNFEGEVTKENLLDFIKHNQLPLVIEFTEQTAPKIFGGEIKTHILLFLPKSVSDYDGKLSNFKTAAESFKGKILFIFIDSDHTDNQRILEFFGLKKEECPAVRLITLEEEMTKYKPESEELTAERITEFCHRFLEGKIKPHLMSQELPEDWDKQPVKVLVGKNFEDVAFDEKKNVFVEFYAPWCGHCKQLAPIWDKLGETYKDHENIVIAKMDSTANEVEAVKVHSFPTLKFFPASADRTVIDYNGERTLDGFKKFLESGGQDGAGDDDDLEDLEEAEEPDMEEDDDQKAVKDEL

[7] = test system: D54 cell line; experiment: Inhibition of colony formation in 1 to 6 Gy-irradiated human D54 cells at 0.05 uM measured after 10 to 12 days by crystal violet staining based assay; type: functional, cell-based
Method in brief: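 D54 cells irradiated at 0, 1, 2, 4 or 6 Gy and plated immediately at 200–1000 cells/well according to dose. Treated with DMSO, 0.05 μM PACMA31 or 1 μM compounds, grown 10–12 days, then colonies stained with 0.1% crystal violet.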

[8] = test system: A 172; experiment: Antimigratory activity against human A172 cells at 30 uM measured after 4 hrs by Giemsa staining based transwell migration assay; type: functional, cell-based
Method in brief: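 A172 cells (1 x 10^5) were treated with compound and seeded into inserts with 8.0 μm PET membrane in serum-free medium. DMEM with 10% FBS was in the lower well; wells without FBS served as control. After 4 h, migrated cells were Giemsa-stained and imaged at 10X, 5 fields per well.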

[9] = test system: A 172; experiment: Antimigratory activity against human A172 cells assessed as reduction in cell migration towards wound area measured after 24 hrs by Giemsa staining based microscopic analysis; type: functional
Method in brief: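 A172 cells plated at 50,000 cells/well, incubated overnight at 37 °C, 5% CO2, then held 24 h in serum-free DMEM. A scratch was made, compounds were added, and cells grew 24 h until DMSO-control wells closed. Cells were Giemsa-stained and imaged at 10X.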

[10] = test system: A 172; experiment: Induction of endoplasmic reticulum stress in human A172 cells assessed as increase in GRP78 expression at 1 uM measured after 24 hrs by Western blot analysis; type: functional, cell-based
[11] = target: Eukaryotic translation initiation factor 2 subunit 1 (Homo sapiens) (UniProt P05198); experiment: Induction of EIF2alpha phosphorylation in human U87MG cells at 1 uM measured after 2 hrs by Western blot analysis; type: cell-based
Method in brief: (§2)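 eIF2α phosphorylation in U87MG cells after 2 h with 1 µM PACMA31 or 20 µM analogues; tunicamycin 10 µg/mL as comparator. Lysates (Tris/NaCl/Triton/SDS, sonicated) quantified by BCA; 30 µg protein separated on 10% gels, blotted to PVDF, probed for phospho-eIF2α, detected by fluorescence.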

[12] = test system: U-87 MG; experiment: Down regulation of MMP9 expression in human U87MG cells at 0.25 uM measured after 24 hrs by Western blot analysis; type: functional, cell-based; details: U-87MG ATCC
[13] = target: T1, Protein disulfide-isomerase; experiment: Inhibition of recombinant human N-terminal His-tagged PDI expressed in Escherichia coli BL21 (DE3) pLysS at 100 uM measured after 1 hr by ANS dye based fluorescence spectra analysis
Method in brief: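 ANS spectral scan: PDI incubated with 100 μM compounds or matching DMSO in TBS for 1 h at 37 °C. ANS then added and incubated 20 min at 25 °C in the dark. Fluorescence spectrum recorded with excitation 370 nm, emission 400–700 nm.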
Target sequence in this assay (P07237 18-508 limits assumed): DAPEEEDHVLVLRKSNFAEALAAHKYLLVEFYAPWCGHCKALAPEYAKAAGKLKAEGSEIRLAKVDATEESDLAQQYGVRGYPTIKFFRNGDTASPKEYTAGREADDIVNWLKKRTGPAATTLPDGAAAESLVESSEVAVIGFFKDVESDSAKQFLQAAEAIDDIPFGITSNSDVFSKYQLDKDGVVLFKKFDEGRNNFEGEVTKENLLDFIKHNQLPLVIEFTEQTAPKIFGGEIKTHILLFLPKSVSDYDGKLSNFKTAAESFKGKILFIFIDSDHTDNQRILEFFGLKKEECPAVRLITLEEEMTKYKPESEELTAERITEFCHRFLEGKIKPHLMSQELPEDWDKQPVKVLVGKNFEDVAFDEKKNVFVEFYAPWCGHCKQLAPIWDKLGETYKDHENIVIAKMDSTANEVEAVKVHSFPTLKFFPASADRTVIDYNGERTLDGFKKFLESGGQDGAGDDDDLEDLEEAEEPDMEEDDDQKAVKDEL

[14] = target: Eukaryotic translation initiation factor 2 subunit 1 (Homo sapiens) (UniProt P05198); experiment: Induction of EIF2alpha phosphorylation in human A172 cells at 1 uM measured after 2 hrs by Western blot analysis; type: cell-based
[15] = test system: U-87 MG; experiment: Induction of endoplasmic reticulum stress in human U87MG cells assessed as increase in GRP78 expression at 1 uM measured after 24 hrs by Western blot analysis; type: functional, cell-based; details: U-87MG ATCC
Method in brief: (§3)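 ER-stress immunoblot: 0.5 x 10^6 U87MG cells/well treated for 24 h with 20 µM analogues, 1 µM PACMA31 or DMSO; tunicamycin 10 µg/mL for 2 or 24 h as positive control. Lysis in Tris/NaCl/Triton/SDS buffer with sonication; 30 µg protein on 10% gels, transferred to PVDF, GRP78 probed, fluorescence imaging.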

[16] = target: T1, Protein disulfide-isomerase; experiment: Binding affinity to recombinant human N-terminal His-tagged PDI expressed in Escherichia coli BL21 (DE3) pLysS assessed as change in melting temperature at 100 uM by ROX dye based thermal shift assay
Method in brief: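 Purified wild-type, C53S/C397S or H256A PDI at 0.5 mg/mL in 50 mM Tris, pH 7.0, with or without 100 μM compound, was mixed with ROX dye in a 20 µL well. DMSO (5% in buffer) was the control. Samples were heated 25–99 °C at 1 °C/min, and the Boltzmann melting temperature shift versus DMSO was reported. Mean ± SD of three experiments.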
Target sequence in this assay (P07237 18-508 limits assumed): as above

[17] = test system: U-87 MG; experiment: Inhibition of colony formation in human U87MG cells […] by crystal violet staining based assay; type: functional, cell-based; details: U-87MG ATCC
Method in brief: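 Clonogenicity: U87MG cells seeded at 200 cells/well, left overnight, treated 24 h, then medium replaced and cells grown ten days. Stained 30 min with crystal violet, washed, imaged; normalized well intensity from three independent experiments.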

[18] = target: T1, Protein disulfide-isomerase; experiment: Inhibition of recombinant human N-terminal His-tagged PDI expressed in Escherichia coli BL21 (DE3) pLysS assessed as reduction in enzyme-mediated bovine insulin aggregation at 40 uM measured after 1 hr in presence of 5 mM NAC
Method in brief: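 Compounds pretreated with NAC for 30 min at 37 °C, then added to the insulin reductase assay at final 40 μM compound with 0, 1, 2 or 5 mM NAC. The assay uses 0.4 μM PDI preincubated 1 h at 37 °C, then DTT and bovine insulin, read at 620 nm, with % activity at 80 min.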
Target sequence in this assay (P07237 18-508 limits assumed): as above

[19] = target: 72 kDa type IV collagenase (Homo sapiens) (UniProt P08253); experiment: Inhibition of MMP2 activity in human U87MG cells at 0.25 uM […] by gelatin zymographic method; type: cell-based
[20] = test system: U-87 MG; experiment: Down regulation of cleaved MMP2 expression in human U87MG cells at 0.25 uM measured after 24 hrs by Western blot analysis; type: functional, cell-based; details: U-87MG ATCC
[21] = test system: A 172; experiment: Induction of endoplasmic reticulum stress in human A172 cells assessed as increase in GRP78 expression at 20 uM measured after 24 hrs by Western blot analysis; type: functional, cell-based
[22] = test system: A 172; experiment: Effect on PDI expression in human A172 cells at 20 uM measured after 24 hrs by Western blot analysis; type: functional, cell-based
[23] = test system: U-87 MG; experiment: Cytotoxicity against human U87MG cells assessed as inhibition of cell proliferation at <IC50 treated for 24 hrs and measured after 10 days by colony formation assay relative to control
[24] = test system: U-87 MG; experiment: Effect on MMP2 expression in human U87MG cells at 10 uM measured after 24 hrs by Western blot analysis; type: functional, cell-based; details: U-87MG ATCC
[25] = test system: U-87 MG; experiment: Induction of endoplasmic reticulum stress in human U87MG cells assessed as increase in GRP78 expression at 20 uM measured after 24 hrs by Western blot analysis; type: functional, cell-based; details: U-87MG ATCC; method in brief: as §3
[26] = target: Eukaryotic translation initiation factor 2 subunit 1 (Homo sapiens) (UniProt P05198); experiment: Induction of EIF2alpha phosphorylation in human A172 cells at 20 uM measured after 2 hrs by Western blot analysis; type: cell-based
[27] = test system: U-87 MG; experiment: Effect on PDI expression in human U87MG cells at 20 uM measured after 24 hrs by Western blot analysis; type: functional, cell-based; details: U-87MG ATCC
[28] = test system: HFF-1; experiment: Cytotoxicity against HFF1 cells assessed as inhibition of cell growth measured after 72 hrs by MTT assay; type: cell-based; details: Homo sapiens, HFF-1, 72 h
Method in brief: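 Cells grown as monolayers at 37 °C, 5% CO2, seeded and left overnight, then exposed to drug or vehicle for 72 h. MTT (20 μL of 3 mg/mL) added for 4 h, supernatant removed, formazan dissolved in DMSO, absorbance read at 570 nm. IC50 from nonlinear regression of log concentration–response curves; at least three independent experiments.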

[29] = target: Focal adhesion kinase 1 (Homo sapiens) (UniProt Q05397); experiment: Effect on FAK phosphorylation in human U87MG cells at 10 uM measured after 24 hrs by Western blot analysis; type: cell-based
[30] = Therapeutic ratio of IC50 for HFF1 cells to IC50 for human NU04 cells
Method in brief: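 Ratio of two growth-inhibition IC50s, HFF-1 normal human fibroblasts over NU04 glioma cells. Cells were grown as monolayers at 37 °C in 5% CO2, with NU04 seeded at 4000 cells/well. After overnight attachment, cells were exposed to compound or vehicle for 72 h. MTT (3 mg/mL) was added for 4 h, and formazan dissolved in DMSO was read at 570 nm. IC50s came from nonlinear regression of log concentration-response curves, with at least three independent experiments.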

[31] = test system: Protein disulfide-isomerase (Homo sapiens), P07237 [H256A]; experiment: Inhibition of recombinant human N-terminal His-tagged PDI H256A mutant expressed in Escherichia coli BL21 (DE3) pLysS at 10 uM assessed as reduction in enzyme-mediated bovine insulin aggregation
Method in brief: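 Insulin reductase assay against H256A PDI: 0.4 μM enzyme preincubated with compounds at 10 μM for 1 h at 37 °C in 100 mM sodium phosphate, 2 mM EDTA, 8 μM DTT, pH 7.0. Then 500 μM DTT and 130 μM bovine insulin added; aggregation read at 620 nm at room temperature. Activity % from OD change at 0 and 80 min, relative to PDI and DTT-only controls; three experiments.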

[32] = target: Eukaryotic translation initiation factor 2 subunit 1 (Homo sapiens) (UniProt P05198); experiment: Induction of EIF2alpha phosphorylation in human U87MG cells at 20 uM measured after 2 hrs by Western blot analysis; type: cell-based; method in brief: as §2
[33] = test system: A 172; experiment: Induction of morphological changes in human A172 cells at 40 uM measured after 48 hrs by Giemsa-staining based microscopic analysis; type: functional, cell-based
[34] = test system: U-87 MG; experiment: Cytotoxicity against human U87MG cells assessed as inhibition of cell proliferation at <IC50 treated for 24 hrs, measured after 10 days by colony formation assay relative to control

Sequence of Eukaryotic translation initiation factor 2 subunit 1 (Homo sapiens) (P05198 whole entry): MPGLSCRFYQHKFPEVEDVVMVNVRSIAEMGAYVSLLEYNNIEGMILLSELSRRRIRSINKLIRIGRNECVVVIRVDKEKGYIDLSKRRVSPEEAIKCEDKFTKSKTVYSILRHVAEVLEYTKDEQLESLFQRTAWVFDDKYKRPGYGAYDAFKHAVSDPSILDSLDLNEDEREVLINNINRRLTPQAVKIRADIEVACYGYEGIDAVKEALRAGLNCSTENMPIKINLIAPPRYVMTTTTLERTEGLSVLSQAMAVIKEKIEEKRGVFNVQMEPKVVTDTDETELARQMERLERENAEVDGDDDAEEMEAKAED
Sequence of Focal adhesion kinase 1 (Homo sapiens) (Q05397 2-1052 limits assumed): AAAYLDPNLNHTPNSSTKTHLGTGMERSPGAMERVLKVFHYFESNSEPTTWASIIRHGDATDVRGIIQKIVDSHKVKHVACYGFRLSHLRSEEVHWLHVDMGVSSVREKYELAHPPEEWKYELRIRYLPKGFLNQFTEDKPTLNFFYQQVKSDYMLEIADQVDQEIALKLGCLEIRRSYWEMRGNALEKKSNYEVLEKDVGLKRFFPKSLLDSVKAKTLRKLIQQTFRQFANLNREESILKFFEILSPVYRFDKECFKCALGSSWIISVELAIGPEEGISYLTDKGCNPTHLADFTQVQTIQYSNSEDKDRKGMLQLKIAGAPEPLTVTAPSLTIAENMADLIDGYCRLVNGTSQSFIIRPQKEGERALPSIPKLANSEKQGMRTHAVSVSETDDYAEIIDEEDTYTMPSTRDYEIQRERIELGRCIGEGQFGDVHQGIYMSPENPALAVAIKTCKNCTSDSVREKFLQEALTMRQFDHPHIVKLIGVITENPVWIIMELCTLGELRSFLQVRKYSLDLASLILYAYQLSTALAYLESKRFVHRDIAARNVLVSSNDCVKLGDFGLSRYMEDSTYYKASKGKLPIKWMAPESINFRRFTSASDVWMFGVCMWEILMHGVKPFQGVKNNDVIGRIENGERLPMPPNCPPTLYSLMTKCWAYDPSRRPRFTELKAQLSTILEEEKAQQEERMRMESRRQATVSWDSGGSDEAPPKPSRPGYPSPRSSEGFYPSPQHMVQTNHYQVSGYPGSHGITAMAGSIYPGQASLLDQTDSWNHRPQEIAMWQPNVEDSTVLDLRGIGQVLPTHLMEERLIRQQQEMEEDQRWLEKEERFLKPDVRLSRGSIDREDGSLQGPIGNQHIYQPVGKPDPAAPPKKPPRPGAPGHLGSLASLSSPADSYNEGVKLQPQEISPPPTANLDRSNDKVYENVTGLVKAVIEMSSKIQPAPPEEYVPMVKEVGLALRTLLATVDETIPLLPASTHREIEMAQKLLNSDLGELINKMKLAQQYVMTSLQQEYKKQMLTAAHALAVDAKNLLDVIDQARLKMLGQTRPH
Sequence of Protein disulfide-isomerase (Homo sapiens), P07237 [H256A] (P07237 whole entry H256A): as the sequence (P07237 whole entry) above, with H256A counted along it
Sequence of 72 kDa type IV collagenase (Homo sapiens) (P08253 110-660 limits assumed): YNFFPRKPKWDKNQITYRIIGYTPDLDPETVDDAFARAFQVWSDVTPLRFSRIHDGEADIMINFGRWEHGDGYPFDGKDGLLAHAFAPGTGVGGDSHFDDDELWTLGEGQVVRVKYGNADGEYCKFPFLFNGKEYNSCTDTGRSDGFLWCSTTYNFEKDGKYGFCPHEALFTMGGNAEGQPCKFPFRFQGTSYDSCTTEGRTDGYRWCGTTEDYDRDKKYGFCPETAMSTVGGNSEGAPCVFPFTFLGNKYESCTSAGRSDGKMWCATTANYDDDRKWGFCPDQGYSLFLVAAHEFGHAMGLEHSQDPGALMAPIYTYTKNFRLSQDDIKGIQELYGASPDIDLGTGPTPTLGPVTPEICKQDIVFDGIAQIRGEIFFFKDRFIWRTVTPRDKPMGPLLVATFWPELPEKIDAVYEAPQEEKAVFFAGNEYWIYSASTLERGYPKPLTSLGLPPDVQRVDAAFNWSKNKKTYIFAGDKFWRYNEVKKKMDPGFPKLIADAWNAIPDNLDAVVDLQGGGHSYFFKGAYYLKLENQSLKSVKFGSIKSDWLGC

In the case of `CCN(CC)S(=O)(=O)c1ccc(C(=O)/C=C/c2cccc(C#N)c2)cc1`, the CI [1] is reported as <1, the “inhibition (INH)” value [2] is reported as >50% and the IC50 [3] is reported as 17.7 µM. For the same compound, the IC50 [4] was 19.9 µM, the IC50 [5] was 26.4 µM and the IC50 [6] was 1.23 µM.
For `C#CC(=O)N(c1ccc(OC)cc1OC)C(C(=O)NCC(=O)OCC)c1cccs1` (stereo not given), the inhibition [7] was “inactive”, the Activity [8] was “Active” and the Activity [9] was “Dose-dependent effect”. For the same compound, the Activity [10] was “Active”, the Activity [11] was “inactive” and the Activity [12] was “Active”. The inhibition [13] was “inactive”, the Activity [14] was “inactive” and the Activity [15] was “Active”. For the same compound, the ΔTm [16] was 0.03 °C, the inhibition [17] was “Dose-dependent effect” and the IC50 [6] was 10.8 µM. The inhibition [18] was “inactive”, the inhibition [19] was “Active” and the Activity [20] was “Active”.
In the case of `CN(C)S(=O)(=O)c1ccc(C(=O)/C=C/c2cccc(C#N)c2)cc1`, the CI [1] is reported as <1 and the IC50 [6] is reported as 6.23 µM.
In the case of `O=C(/C=C/c1ccc(-c2ccncc2)cc1)c1cccc(O)c1`, the Activity [21] is reported as “Active”, the Activity [22] is reported as “inactive” and the “inhibition (INH)” value [23] is reported as >50%. For the same compound, the Activity [24] was “inactive”, the IC50 [3] was 24.9 µM and the Activity [25] was “Active”. The IC50 [4] was 3.8 µM, the Activity [26] was “Active” and the IC50 [5] was 11.3 µM. For the same compound, the Activity [27] was “inactive”, the ΔTm [16] was 0.34 °C and the inhibition [17] was “Dose-dependent effect”. For the same compound, the IC50 [28] was 31.8 µM, the IC50 [6] was 0.21 µM and the Activity [29] was “inactive”. For the same compound, the “Ratio IC50” value [30] was 8.39, the inhibition [31] was “inactive” and the Activity [32] was “Active”.
With `COc1ccc(C(=O)/C=C/c2cccc(C#N)c2)cc1` the Activity [33] was “inactive”, the inhibition [13] was “inactive” and the ΔTm [16] was -0.24 °C. For the same compound, the IC50 [6] was > 500 µM.
For `N#Cc1cccc(/C=C/C(=O)c2ccc(F)c(O)c2)c1`, the “inhibition (INH)” value [34] was >50%, the IC50 [3] was 22.9 µM and the IC50 [4] was 10.6 µM. It also gave an IC50 [5] of 16.8 µM and an IC50 [6] of 1.15 µM.

From ChEMBL document CHEMBL4390639, “Design, Synthesis, and Biological Evaluation of Novel Allosteric Protein Disulfide Isomerase Inhibitors” (J Med Chem, 2019)
